Measurements taken from PMC12530853 (RSC Advances, 2025).
Values after ≈ are worked out from the molar mass of the structure shown.

Key:
C. albicans ATCC 10231 = assay: Minimum inhibitory concentration; format: cell-based; details: Candida albicans, ATCC10231, read-out: Minimum inhibitory concentration (MIC) C. albicans ATCC 10231
Summary of the method: (§1)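 Exponential-phase yeast were washed three times in PBS and suspended at 1 × 10^3 CFU/mL in RPMI 1640. Test compound and fluconazole comparator were twofold serially diluted in microplates, each concentration in triplicate wells. Growth was read as OD600, from which the MIC was determined.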

C. albicans ATCC 14053 = assay: Minimum inhibitory concentration; format: cell-based; details: Candida albicans, ATCC14053, read-out: Minimum inhibitory concentration (MIC) C. albicans ATCC 14053
Summary of the method: as §1

F. solani 46492 = assay: Activity against additional fungal strains; format: cell-based; details: Table 2; no quantity or unit printed
Summary of the method: (§2)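 Fungi in exponential phase were washed three times in PBS and resuspended at 1 × 10^3 CFU mL−1 in RPMI 1640. Test compound and fluconazole were serially diluted twofold in 96-well plates, in triplicate wells per concentration. MIC was derived from OD600 readings.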

C. albicans ATCC 24433 = assay: Activity against additional fungal strains; format: cell-based; details: Table 2; no quantity or unit printed
Summary of the method: as §2

C. albicans ATCC 90028 = assay: Activity against additional fungal strains; format: cell-based; details: Table 2; no quantity or unit printed
Summary of the method: as §2

FO MYA 3461 = assay: Activity against additional fungal strains; format: cell-based; details: Table 2; no quantity or unit printed
Summary of the method: as §2

[1] = system: A. brasiliensis TCC 16404; assay: Activity against additional fungal strains; format: cell-based; details: Table 2; no quantity or unit printed
Summary of the method: as §2

F. solani 52628 = assay: Activity against additional fungal strains; format: cell-based; details: Table 2; no quantity or unit printed
Summary of the method: as §2

Candida albicans = details: lack of antifungal activity; cited from earlier work

Row | Structure (SMILES) | MIC (C. albicans ATCC 10231) | MIC (C. albicans ATCC 14053) | further results
1 | Clc1ccc(C=Nc2ncn[nH]2)cc1 [3g, 1-(4-Chlorophenyl)-N-(1H-1,2,4-triazol-5-yl)methanimine] | > 256 µg/mL | > 256 µg/mL | 
2 | C(=Nc1ncn[nH]1)c1ccncc1 [3h, 1-(Pyridin-4-yl)-N-(1H-1,2,4-triazol-5-yl)methanimine] | > 256 µg/mL | > 256 µg/mL | 
3 | O=[N+]([O-])c1ccc(C=Nc2ncn[nH]2)cc1 [3i, 1-(4-Nitrophenyl)-N-(1H-1,2,4-triazol-5-yl)methanimine] | 128 µg/mL (≈ 589 µM) | 128 µg/mL (≈ 589 µM) | 
4 | COc1ccc(C=Nc2ncn[nH]2)cc1 [3j, 1-(4-Methoxyphenyl)-N-(1H-1,2,4-triazol-5-yl)methanimine] | > 256 µg/mL | > 256 µg/mL | 
5 | Oc1ccc(C=Nc2ncn[nH]2)cc1 [3k, 4-{[(1H-1,2,4-Triazol-5-yl)imino]methyl}phenol] | > 256 µg/mL | > 256 µg/mL | 
6 | O=C(O)c1ccc(C=Nc2ncn[nH]2)cc1 [3l, 4-{[(1H-1,2,4-Triazol-5-yl)imino]methyl}benzoic acid] | > 256 µg/mL | > 256 µg/mL | 
7 | C[C@@H]1C/C=C/C=C/C=C/C=C/[C@H](O[C@@H]2O[C@H](C)[C@@H](O)[C@H](N)[C@@H]2O)C[C@@H]2O[C@](O)(C[C@@H](O)C[C@H]3O[C@@H]3/C=C/C(=O)O1)C[C@H](O)[C@H]2C(=O)O [Natamycin, reference compound] | 8 µg/mL (≈ 12 µM) | 8 µg/mL (≈ 12 µM) | Interaction against varied fungal strains: F. solani 46492 (F. solani 46492): 8; Interaction against varied fungal strains: C. albicans ATCC 24433 (C. albicans ATCC 24433): 8; Interaction against varied fungal strains: C. albicans ATCC 90028 (C. albicans ATCC 90028): 8; Interaction against varied fungal strains: FO MYA 3461 (FO MYA 3461): 8; Interaction against varied fungal strains: A. brasiliensis TCC 16404 [1]: 8; Interaction against varied fungal strains: F. solani 52628 (F. solani 52628): 8
8 | O=C(NC[C@@H](c1ccccc1)n1ccnc1)c1ccc(-c2ccc(Cl)cc2)cc1 [VID400] |  |  | MIC against Candida albicans (Candida albicans): > 128 µg/mL
